Values after ≈ are worked out from the molar mass of the structure shown.
Legend:
[1] = test system: Staphylococcus haemolyticus; assay: Antibacterial activity against Staphylococcus haemolyticus 602 strain
[2] = test system: Staphylococcus aureus; assay: Antibacterial activity against glycopeptide intermediate resistant Staphylococcus aureus 3797 strain; format: functional
Outline: (§1)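 MIC by broth microdilution in Mueller Hinton broth following NCCLS procedures. Compounds were dissolved in 10% DMSO in water, then diluted in broth. Final DMSO was 1.28% at 128 µg/mL antibiotic down to 0.0013% at 0.13 µg/mL. Repeat determinations were usually identical and always within 2-fold.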

[3] = test system: Enterococcus faecalis; assay: Antibacterial activity against glycopeptide resistant Enterococcus faecalis 560 strain; format: functional
Outline: as §1

[4] = test system: Staphylococcus aureus; assay: Antibacterial activity against glycopeptide intermediate resistant Staphylococcus aureus 3798 strain; format: functional
Outline: as §1

[5] = test system: Enterococcus faecium; assay: Antibacterial activity against glycopeptide susceptible Enterococcus faecium 568 strain; format: functional
Outline: (§2)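 MIC by broth microdilution in Mueller Hinton broth following NCCLS procedures. Compounds dissolved in 10% DMSO in water, then diluted in broth; test range 128 to 0.13 µg/mL, final DMSO 1.28% to 0.0013% accordingly. Repeat determinations usually identical and always within 2-fold. Strain 533 is a clinical isolate; strain 602 is a clinical S. haemoliticus isolate.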

[6] = test system: Enterococcus faecium; assay: Antibacterial activity against glycopeptide resistant Enterococcus faecium 569 strain; format: functional
Outline: as §1

[7] = test system: Staphylococcus epidermidis; assay: Antibacterial activity against Staphylococcus epidermis 533 strain; format: functional
[8] = test system: Enterococcus faecalis; assay: Antibacterial activity against glycopeptide susceptible Enterococcus faecalis 559 strain; format: functional
Outline: as §2

| Compound | MIC [1] | MIC [2] | MIC [3] | MIC [4] | MIC [5] | MIC [6] | MIC [7] | MIC [8] |
| --- | --- | --- | --- | --- | --- | --- | --- | --- |
| CN[C@H](CC(C)C)C(=O)N[C@H]1C(=O)N[C@@H](CC(N)=O)C(=O)N[C@H]2C(=O)N[C@H]3C(=O)N[C@H](C(=O)N[C@H](C(=O)O)c4cc(O)cc(O)c4-c4cc3ccc4O)[C@H](O[C@@H]3C[C@@](C)(N)[C@H](O)[C@@H](C)O3)c3ccc(cc3)Oc3cc2cc(c3O[C@H]2O[C@@H](CO)[C@H](O)[C@@H](O)[C@@H]2O[C@H]2C[C@](C)(N)[C@@H](O)[C@H](C)O2)Oc2ccc(cc2Cl)[C@H]1O [EREMOMYCIN] | 0.25 µg/mL (≈ 0.16 µM) | 8 µg/mL (≈ 5.13 µM) | > 128 µg/mL | 8 µg/mL (≈ 5.13 µM) | 0.25 µg/mL (≈ 0.16 µM) | > 128 µg/mL | 0.25 µg/mL (≈ 0.16 µM) | 0.25 µg/mL (≈ 0.16 µM) |
| N[C@H]1C(=O)N[C@@H]2Cc3ccc(c(Cl)c3)Oc3cc4cc(c3O)Oc3ccc(cc3Cl)[C@@H](O)[C@@H]3NC(=O)[C@H](NC(=O)[C@@H]4NC(=O)[C@@H](NC2=O)c2cc(O)cc(c2)Oc2cc1ccc2O)c1ccc(O)c(c1)-c1c(O)cc(O)cc1[C@@H](C(=O)O)NC3=O [TEICOPLANIN AGLYCON] | 0.25 µg/mL (≈ 0.209 µM) | 1 µg/mL (≈ 0.834 µM) | > 128 µg/mL | 1 µg/mL (≈ 0.834 µM) | 0.13 µg/mL (≈ 0.108 µM) | > 128 µg/mL | 0.25 µg/mL (≈ 0.209 µM) | 0.13 µg/mL (≈ 0.108 µM) |
